Data reported in ChEMBL document CHEMBL3994644, “Discovery of AAT-008, a novel, potent, and selective prostaglandin EP4 receptor antagonist” (Bioorg Med Chem Lett, 2017).
Values belong to the compound of their own block, whether it stands above or below them.

Assays:
[1] = biological target: T1, Prostaglandin E2 receptor EP4 subtype (Homo sapiens, UniProt P35408); test: Antagonist activity at human EP4 receptor expressed in HEK293 cells assessed as inhibition of PGE2-induced cAMP level by HTS assay; assay type: functional, cell-based; conditions: for Kb: read-out: pA2 (converted)
T1 sequence (P35408 whole entry): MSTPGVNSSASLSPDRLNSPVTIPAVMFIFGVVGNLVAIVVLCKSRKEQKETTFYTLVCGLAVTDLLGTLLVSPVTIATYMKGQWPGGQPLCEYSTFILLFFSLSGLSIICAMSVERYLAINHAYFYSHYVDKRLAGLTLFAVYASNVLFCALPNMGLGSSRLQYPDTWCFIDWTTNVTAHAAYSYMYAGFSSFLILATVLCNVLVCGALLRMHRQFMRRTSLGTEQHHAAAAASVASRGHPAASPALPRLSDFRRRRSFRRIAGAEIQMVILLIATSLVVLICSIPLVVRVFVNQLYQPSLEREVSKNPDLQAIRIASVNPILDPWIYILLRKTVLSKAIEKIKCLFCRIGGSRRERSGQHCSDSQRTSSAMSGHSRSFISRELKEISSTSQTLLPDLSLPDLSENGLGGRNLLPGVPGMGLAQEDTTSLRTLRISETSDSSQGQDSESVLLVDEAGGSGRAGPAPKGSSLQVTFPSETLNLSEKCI

[2] = Apparent permeability from apical to basolateral side in human Caco2 cells; assay type: ADME, cell-based; conditions: Caco-2
How it was run: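 Caco-2 monolayer permeability (Papp, apical to basolateral) was measured under constant pH, with the apical side at pH 6.5 and the basolateral side at pH 7.4.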

[3] = biological target: T1, Prostaglandin E2 receptor EP4 subtype; test: Displacement of [3H]PGE from human EP4 receptor expressed in HEK293 cell membranes
How it was run: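 Membrane binding assay using [3H]PGE2 with membranes from HEK-293 cells expressing human EP4. The value is expressed as Ki.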

[4] = biological target: T2, Prostaglandin E2 receptor EP3 subtype (Homo sapiens, UniProt P43115); test: Antagonist activity at human EP3 receptor
T2 sequence (P43115 whole entry): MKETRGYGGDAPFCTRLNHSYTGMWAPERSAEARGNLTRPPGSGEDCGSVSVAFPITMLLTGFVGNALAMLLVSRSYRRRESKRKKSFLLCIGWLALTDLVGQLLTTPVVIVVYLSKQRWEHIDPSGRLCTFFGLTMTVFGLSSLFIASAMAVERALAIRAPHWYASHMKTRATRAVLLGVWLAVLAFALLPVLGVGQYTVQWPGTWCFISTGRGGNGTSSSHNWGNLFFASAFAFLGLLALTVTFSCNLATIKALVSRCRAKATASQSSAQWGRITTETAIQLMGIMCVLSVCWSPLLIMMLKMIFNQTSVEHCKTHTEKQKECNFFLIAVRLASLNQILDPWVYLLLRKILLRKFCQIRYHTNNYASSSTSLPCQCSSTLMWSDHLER

[5] = biological target: T3, Prostaglandin E2 receptor EP1 subtype (Homo sapiens, UniProt P34995); test: Antagonist activity at human EP1 receptor
T3 sequence (P34995 whole entry): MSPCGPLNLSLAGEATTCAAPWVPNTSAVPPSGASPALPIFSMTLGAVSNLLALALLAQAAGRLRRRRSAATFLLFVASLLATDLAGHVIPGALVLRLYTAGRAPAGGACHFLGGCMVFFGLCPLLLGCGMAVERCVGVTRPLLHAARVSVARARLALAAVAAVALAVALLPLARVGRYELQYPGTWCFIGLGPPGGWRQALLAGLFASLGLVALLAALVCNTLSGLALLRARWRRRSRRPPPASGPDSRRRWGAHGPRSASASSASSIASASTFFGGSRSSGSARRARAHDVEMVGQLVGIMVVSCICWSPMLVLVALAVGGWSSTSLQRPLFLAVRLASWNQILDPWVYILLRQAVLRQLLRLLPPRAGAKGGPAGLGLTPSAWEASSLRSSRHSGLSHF

[6] = biological target: Prostaglandin E2 receptor EP2 subtype (Homo sapiens, UniProt P43116); test: Antagonist activity at human EP2 receptor
Prostaglandin E2 receptor EP2 subtype, sequence (P43116 whole entry): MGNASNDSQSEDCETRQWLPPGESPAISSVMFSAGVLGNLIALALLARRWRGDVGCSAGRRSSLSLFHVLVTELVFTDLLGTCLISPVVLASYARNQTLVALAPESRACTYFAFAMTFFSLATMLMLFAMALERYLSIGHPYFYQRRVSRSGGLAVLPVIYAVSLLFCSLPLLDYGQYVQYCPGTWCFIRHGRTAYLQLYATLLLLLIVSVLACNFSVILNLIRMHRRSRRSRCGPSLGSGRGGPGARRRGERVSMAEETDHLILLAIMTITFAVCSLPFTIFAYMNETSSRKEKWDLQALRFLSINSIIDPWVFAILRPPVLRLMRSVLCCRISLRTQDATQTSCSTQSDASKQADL

[7] = test system: Rattus norvegicus; test: Analgesic activity in po dosed rat assessed as inhibition of carrageenan-induced mechanical hyperalgesia measured at 1 hr post dose; assay type: functional; conditions: read-out: MED
How it was run: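 Rats dosed orally. Mechanical hyperalgesia was induced with carrageenan and assessed 1 h post dose. The value is the minimum effective dose (MED, mg/kg PO).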

[8] = Half life in human liver microsomes; assay type: ADME, microsome
[9] = biological target: Prostaglandin E2 receptor EP4 subtype (Mus musculus, UniProt P32240); test: Antagonist activity at mouse recombinant EP4 receptor assessed as inhibition of PGE2-induced cAMP level by cell based assay; assay type: functional; conditions: read-out: pA2 (converted)
Prostaglandin E2 receptor EP4 subtype (Mus musculus, UniProt P32240), sequence (P32240 whole entry): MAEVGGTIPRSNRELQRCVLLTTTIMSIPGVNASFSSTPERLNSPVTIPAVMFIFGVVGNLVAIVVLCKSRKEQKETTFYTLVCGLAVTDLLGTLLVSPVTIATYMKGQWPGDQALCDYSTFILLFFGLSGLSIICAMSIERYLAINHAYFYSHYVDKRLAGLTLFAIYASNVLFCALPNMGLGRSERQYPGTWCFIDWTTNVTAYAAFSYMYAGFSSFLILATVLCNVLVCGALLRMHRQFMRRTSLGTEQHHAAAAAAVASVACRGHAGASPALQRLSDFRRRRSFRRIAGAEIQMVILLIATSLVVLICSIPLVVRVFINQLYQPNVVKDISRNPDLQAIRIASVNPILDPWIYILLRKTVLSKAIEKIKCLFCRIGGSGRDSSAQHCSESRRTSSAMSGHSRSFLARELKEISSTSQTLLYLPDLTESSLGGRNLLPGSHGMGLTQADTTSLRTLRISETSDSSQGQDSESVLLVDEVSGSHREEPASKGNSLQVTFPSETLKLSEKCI
How it was run: (§1)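 Functional antagonism was measured as inhibition of PGE2-induced cAMP in cells transfected with rodent EP4 (mouse or rat). The value is expressed as pA2.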

[10] = biological target: Prostaglandin E receptor 4 (Canis lupus familiaris, UniProt Q9TU16); test: Antagonist activity at dog recombinant EP4 receptor
Prostaglandin E receptor 4, sequence (Q9TU16 whole entry): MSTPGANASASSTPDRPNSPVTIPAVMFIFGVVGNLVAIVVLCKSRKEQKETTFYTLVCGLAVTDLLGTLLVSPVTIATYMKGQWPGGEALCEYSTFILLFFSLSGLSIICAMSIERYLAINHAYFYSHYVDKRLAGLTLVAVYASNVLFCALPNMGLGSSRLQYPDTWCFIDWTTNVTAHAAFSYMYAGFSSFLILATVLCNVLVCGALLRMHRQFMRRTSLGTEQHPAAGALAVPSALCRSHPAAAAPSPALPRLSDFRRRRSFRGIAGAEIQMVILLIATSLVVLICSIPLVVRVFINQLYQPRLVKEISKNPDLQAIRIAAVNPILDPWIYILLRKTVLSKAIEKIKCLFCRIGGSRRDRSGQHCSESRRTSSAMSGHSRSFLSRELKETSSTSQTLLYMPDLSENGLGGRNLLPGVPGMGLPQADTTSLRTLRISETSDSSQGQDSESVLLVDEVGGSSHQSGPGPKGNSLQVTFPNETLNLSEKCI

[11] = biological target: Prostacyclin receptor (Homo sapiens, UniProt P43119); test: Antagonist activity at human IP receptor
Prostacyclin receptor, sequence (P43119 whole entry): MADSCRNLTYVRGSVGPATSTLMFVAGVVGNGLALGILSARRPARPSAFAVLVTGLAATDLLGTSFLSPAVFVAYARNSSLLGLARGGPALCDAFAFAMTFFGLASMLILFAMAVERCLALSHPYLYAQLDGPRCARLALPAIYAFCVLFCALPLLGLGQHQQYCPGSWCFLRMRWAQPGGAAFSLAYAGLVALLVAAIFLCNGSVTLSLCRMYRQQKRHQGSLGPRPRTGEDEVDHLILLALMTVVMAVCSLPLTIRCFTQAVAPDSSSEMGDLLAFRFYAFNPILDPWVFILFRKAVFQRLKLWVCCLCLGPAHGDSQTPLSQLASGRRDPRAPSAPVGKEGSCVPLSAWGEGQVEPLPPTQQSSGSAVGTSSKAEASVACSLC

[12] = biological target: Prostaglandin F2-alpha receptor (Homo sapiens, UniProt P43088); test: Antagonist activity at human FP receptor
Prostaglandin F2-alpha receptor, sequence (P43088 whole entry): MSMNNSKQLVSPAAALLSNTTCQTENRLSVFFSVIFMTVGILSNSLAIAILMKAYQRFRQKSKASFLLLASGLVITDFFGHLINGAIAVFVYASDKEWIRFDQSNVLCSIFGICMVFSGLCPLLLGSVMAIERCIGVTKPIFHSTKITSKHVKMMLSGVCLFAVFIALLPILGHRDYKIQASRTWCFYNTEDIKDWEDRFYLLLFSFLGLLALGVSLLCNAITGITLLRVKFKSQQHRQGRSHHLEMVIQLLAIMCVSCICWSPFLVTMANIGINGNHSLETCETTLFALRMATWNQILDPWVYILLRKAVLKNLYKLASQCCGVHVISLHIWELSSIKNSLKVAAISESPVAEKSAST

[13] = biological target: T4, Thromboxane A2 receptor (Homo sapiens, UniProt P21731); test: Antagonist activity at human platelet TP receptor
T4 sequence (P21731 whole entry): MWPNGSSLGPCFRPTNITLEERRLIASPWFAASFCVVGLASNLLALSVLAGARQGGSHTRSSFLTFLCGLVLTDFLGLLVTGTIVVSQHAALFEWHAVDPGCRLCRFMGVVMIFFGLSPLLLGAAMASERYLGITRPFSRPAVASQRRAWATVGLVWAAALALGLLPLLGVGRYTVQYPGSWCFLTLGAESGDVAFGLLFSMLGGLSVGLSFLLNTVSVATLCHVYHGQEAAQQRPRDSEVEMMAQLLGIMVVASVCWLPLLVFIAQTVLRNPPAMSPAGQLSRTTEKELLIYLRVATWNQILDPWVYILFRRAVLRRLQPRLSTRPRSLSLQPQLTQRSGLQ

[14] = biological target: T5, Prostaglandin E2 receptor EP4 subtype (Rattus norvegicus, UniProt P43114); test: Antagonist activity at rat recombinant EP4 receptor assessed as inhibition of PGE2-induced cAMP level by cell based assay; assay type: functional; conditions: read-out: pA2 (converted); how it was run: as §1
T5 sequence (P43114 whole entry): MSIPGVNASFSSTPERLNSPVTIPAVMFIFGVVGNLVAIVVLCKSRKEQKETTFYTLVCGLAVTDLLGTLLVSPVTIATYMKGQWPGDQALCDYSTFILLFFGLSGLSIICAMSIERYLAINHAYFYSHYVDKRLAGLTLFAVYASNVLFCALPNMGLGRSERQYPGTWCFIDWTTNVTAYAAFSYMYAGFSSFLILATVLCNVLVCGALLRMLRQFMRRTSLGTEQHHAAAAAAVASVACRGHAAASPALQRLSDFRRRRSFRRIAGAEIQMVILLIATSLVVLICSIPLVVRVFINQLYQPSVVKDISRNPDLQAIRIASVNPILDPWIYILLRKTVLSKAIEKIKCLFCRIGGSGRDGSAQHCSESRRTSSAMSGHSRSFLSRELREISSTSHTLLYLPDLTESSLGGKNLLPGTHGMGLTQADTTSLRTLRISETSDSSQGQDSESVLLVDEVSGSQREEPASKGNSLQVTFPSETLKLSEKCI

[15] = test system: Rattus norvegicus; test: Analgesic activity in po dosed rat model of chronic inflammatory pain assessed as inhibition of CFA-induced weight bearing deficit; assay type: functional; conditions: read-out: MED
How it was run: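 Chronic inflammatory pain was modelled in rats with CFA and read out as weight bearing deficit after oral dosing. The value is the minimum effective dose (MED, mg/kg PO).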

[16] = biological target: T5, Prostaglandin E2 receptor EP4 subtype; test: Antagonist activity at rat recombinant EP4 receptor
[17] = Antagonist activity at human DP receptor

Compound: C[C@H](NC(=O)c1cc(Cl)cnc1Oc1cc(F)ccc1F)c1ccc(C(=O)O)cc1
IC50 [1]: < 50 nM

Compound: CCc1nc2c(C)nc(C)cc2n1-c1ccc(CCNC(=O)NS(=O)(=O)c2ccc(C)cc2)cc1 [GRAPIPRANT]
Kb [9]: 7.76 nM
Ki [10]: 24 nM
Kb [1]: 4.79 nM
Ki [4]: > 5000 nM
Ki [5]: > 5000 nM
Ki [11]: > 5000 nM
Ki [3]: 13 nM
Ki [6]: > 5000 nM
minimal effective dose [7]: 30 mg/kg
Ki [12]: > 5000 nM
Ki [13]: > 5000 nM
Kb [14]: 6.46 nM
minimal effective dose [15]: 20 mg/kg
Ki [16]: 20 nM
Ki [17]: 2930 nM

Compound: CC(C)(NC(=O)c1cc(F)cnc1Oc1ccc(F)cc1)c1ccc(C(=O)O)cc1
Papp A→B [2]: 36.3 ×10⁻⁶ cm/s
IC50 [3]: 545 nM

Compound: C[C@H](NC(=O)c1cc(Cl)cnc1Oc1cncc(F)c1)c1ccc(C(=O)O)cc1
IC50 [1]: 175 nM

Compound: C[C@H](NC(=O)c1cc(F)cnc1Oc1ccc(F)cc1)c1ccc(C(=O)O)cc1
IC50 [1]: 143 nM
Papp A→B [2]: 30.2 ×10⁻⁶ cm/s
IC50 [3]: 28.7 nM

Compound: C[C@H](NC(=O)c1cc(Cl)cnc1Oc1cccc(OC(F)(F)F)c1)c1ccc(C(=O)O)cc1
IC50 [1]: 1790 nM

Compound: C[C@H](NC(=O)c1cc(Cl)cnc1Oc1cccc(F)c1F)c1ccc(C(=O)O)cc1
IC50 [1]: < 50 nM

Compound: C[C@H](NC(=O)c1cc(Cl)cnc1Oc1cc(F)cc(F)c1)c1ccc(C(=O)O)cc1
IC50 [1]: < 50 nM

Compound: COc1cccc(Oc2ncc(Cl)cc2C(=O)N[C@@H](C)c2ccc(C(=O)O)cc2)c1
IC50 [1]: 340 nM

Further lines, with some results ahead:

IC50 [1]: 101 nM
Papp A→B [2]: 51.4 ×10⁻⁶ cm/s
IC50 [3]: 21.6 nM
Compound: O=C(O)c1ccc(CNC(=O)c2cc(Cl)ccc2Oc2ccc(F)cc2)cc1

IC50 [1]: 25.9 nM
Kb [1]: 2.45 nM
IC50 [4]: > 20000 nM
IC50 [5]: > 20000 nM
Papp A→B [2]: 30.3 ×10⁻⁶ cm/s
IC50 [3]: 9.68 nM
IC50 [6]: 4360 nM
half-life [8]: > 2 h
Compound: C[C@H](NC(=O)c1cc(Cl)cnc1Oc1ccc(F)cc1)c1ccc(C(=O)O)cc1
minimal effective dose [7]: 10 mg/kg

IC50 [1]: 317 nM
IC50 [4]: > 20000 nM
IC50 [5]: > 20000 nM
Papp A→B [2]: 36.3 ×10⁻⁶ cm/s
IC50 [3]: 124 nM
IC50 [6]: 236 nM
Compound: O=C(O)c1ccc(CNC(=O)c2cc(F)ccc2Oc2ccc(F)cc2)cc1

IC50 [1]: 41.1 nM
Compound: C[C@H](NC(=O)c1cc(Cl)ccc1Oc1cccc(Cl)c1)c1ccc(C(=O)O)cc1

IC50 [1]: 1210 nM
Papp A→B [2]: 25.3 ×10⁻⁶ cm/s
Compound: C[C@@H](NC(=O)c1cc(Cl)cnc1Oc1ccc(F)cc1)c1ccc(C(=O)O)cc1

IC50 [1]: 302 nM
Compound: O=C(NCc1ccc(C(=O)NS(=O)(=O)c2cccc(Cl)c2)cc1)c1cccc(OCc2nc3cc(F)ccc3s2)c1

IC50 [1]: 38.2 nM
Kb [1]: 1.78 nM
IC50 [4]: > 20000 nM
IC50 [5]: > 20000 nM
Papp A→B [2]: 32.4 ×10⁻⁶ cm/s
IC50 [3]: 6.59 nM
IC50 [6]: 709 nM
half-life [8]: > 2 h
Compound: C[C@H](NC(=O)c1cc(Cl)ccc1Oc1ccc(F)cc1)c1ccc(C(=O)O)cc1
minimal effective dose [7]: 10 mg/kg
